# Assay results taken from ChEMBL document CHEMBL1134325, “Diaminoindanes as microsomal triglyceride transfer protein inhibitors” (J Med Chem, 2001).
# How the values were obtained:
# [1] = molecular target: T1, Microsomal triglyceride transfer protein large subunit (Homo sapiens, UniProt P55157); assay: In vitro inhibitory activity against MTP using MTP transfer assay
# T1 sequence (P55157 whole entry): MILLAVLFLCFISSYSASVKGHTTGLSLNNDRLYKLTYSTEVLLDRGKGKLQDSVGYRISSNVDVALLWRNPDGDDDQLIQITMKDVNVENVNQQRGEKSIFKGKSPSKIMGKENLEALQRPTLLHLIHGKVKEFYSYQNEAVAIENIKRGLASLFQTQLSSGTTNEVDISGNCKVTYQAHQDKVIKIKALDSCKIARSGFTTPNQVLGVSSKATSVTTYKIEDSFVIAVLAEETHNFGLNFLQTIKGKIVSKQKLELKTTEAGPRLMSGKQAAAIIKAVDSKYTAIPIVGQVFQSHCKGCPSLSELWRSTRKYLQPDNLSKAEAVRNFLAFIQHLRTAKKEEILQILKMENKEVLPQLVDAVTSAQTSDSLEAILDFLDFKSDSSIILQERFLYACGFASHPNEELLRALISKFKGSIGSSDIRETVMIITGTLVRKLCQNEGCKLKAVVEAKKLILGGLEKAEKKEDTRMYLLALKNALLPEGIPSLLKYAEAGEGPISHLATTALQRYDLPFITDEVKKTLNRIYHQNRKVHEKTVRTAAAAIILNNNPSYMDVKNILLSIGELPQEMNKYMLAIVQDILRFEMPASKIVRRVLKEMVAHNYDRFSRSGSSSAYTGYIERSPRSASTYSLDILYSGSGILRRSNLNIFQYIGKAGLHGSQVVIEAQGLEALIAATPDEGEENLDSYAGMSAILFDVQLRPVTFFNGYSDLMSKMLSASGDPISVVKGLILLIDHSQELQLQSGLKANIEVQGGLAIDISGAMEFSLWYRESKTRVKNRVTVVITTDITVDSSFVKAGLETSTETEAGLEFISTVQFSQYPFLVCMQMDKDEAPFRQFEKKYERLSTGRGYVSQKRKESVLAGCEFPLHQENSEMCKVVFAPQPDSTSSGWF
# Rattus norvegicus [2] = assay: Inhibition of total cholesterol in normolipidemic rats after 2 hr of 50 mg/kg oral dosing; assay type: functional
# Outline: (§1)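 Overnight-fasted normolipidemic rats received a single oral dose in cornstarch vehicle. Blood was drawn at 2, 6 and 24 h post-dose and assayed for triglycerides and total cholesterol, with free access to food after the 6 h sample. Value is mean percent inhibition versus a separate vehicle-treated group, unpaired t test p < 0.05, NS = no significant change, N = 6.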
# Rattus norvegicus [3] = assay: Inhibition of plasma triglycerides in normolipidemic rats after 24 h of 50 mg/kg oral dosing; no significant change; assay type: functional, organism-based; set-up: dose 50 mg/kg; outline: as §1
# Rattus norvegicus [4] = assay: Inhibition of plasma triglycerides in normolipidemic rats after 2 hr of 50 mg/kg oral dosing; assay type: functional; outline: as §1
# Rattus norvegicus [5] = assay: Inhibition of total cholesterol in normolipidemic rats after 24 hr of 50 mg/kg oral dosing; no significant change; assay type: functional, organism-based; set-up: dose 50 mg/kg; outline: as §1
# Rattus norvegicus [6] = assay: Inhibition of total cholesterol in normolipidemic rats after 6 hr of 50 mg/kg oral dosing; assay type: functional; outline: as §1
# Rattus norvegicus [7] = assay: Inhibition of plasma triglycerides in normolipidemic rats after 6 h of […] mg/kg oral dosing; no significant change; assay type: functional, organism-based; set-up: dose 50 mg/kg
# Rattus norvegicus [8] = assay: Inhibition of plasma triglycerides in normolipidemic rats after 6 hr of 50 mg/kg oral dosing; assay type: functional; outline: as §1
# Rattus norvegicus [9] = assay: Inhibition of plasma triglycerides in normolipidemic rats after 24 hr of 50 mg/kg oral dosing; assay type: functional; outline: as §1
# Rattus norvegicus [10] = assay: Inhibition of total cholesterol in normolipidemic rats after 24 hr of 50 mg/kg oral dosing; assay type: functional; outline: as §1
# Rattus norvegicus [11] = assay: Inhibition of total cholesterol in normolipidemic rats after 6 h of […] mg/kg oral dosing; no significant change; assay type: functional, organism-based; set-up: dose 50 mg/kg
structure (smiles),measurement,setting,value
CN(C)C(=O)NC1Cc2ccc(NC(=O)c3ccccc3-c3ccc(C(F)(F)F)cc3)cc2C1 (stereo not drawn),IC50,[1],80 nM
COC(=O)N1CCN([C@@H]2Cc3ccc(NC(=O)c4cccc(C)c4-c4ccc(C(F)(F)F)cc4)cc3C2)CC1,Reduction,Rattus norvegicus [2],23%
same,NS,Rattus norvegicus [3],no significant change
same,IC50,[1],1000 nM
same,Reduction,Rattus norvegicus [4],58%
same,NS,Rattus norvegicus [5],no significant change
same,Reduction,Rattus norvegicus [6],20%
same,NS,Rattus norvegicus [7],no significant change
COC(=O)N[C@@H]1Cc2ccc(NC(=O)c3cc(C)cc(C)c3-c3ccc(C(F)(F)F)cc3)cc2C1,IC50,[1],90 nM
Cc1cccc(C(=O)Nc2ccc3c(c2)C[C@@H](NS(C)(=O)=O)C3)c1-c1ccc(C(F)(F)F)cc1,Reduction,Rattus norvegicus [2],12%
same,Reduction,Rattus norvegicus [8],33%
same,NS,Rattus norvegicus [3],no significant change
same,IC50,[1],204 nM
same,Reduction,Rattus norvegicus [4],33%
same,NS,Rattus norvegicus [5],no significant change
same,Reduction,Rattus norvegicus [6],15%
COC(=O)N[C@H]1Cc2ccc(NC(=O)c3cccc(C(F)(F)F)c3-c3ccc(C(F)(F)F)cc3)cc2C1,IC50,[1],50 nM
O=C(Nc1ccc2c(c1)CC(NS(=O)(=O)c1ccccc1)C2)c1ccccc1-c1ccccc1 (stereo not drawn),IC50,[1],710 nM
COC(=O)NC1CCc2ccc(NC(=O)c3cccc(C)c3-c3ccc(C(F)(F)F)cc3)cc2CC1 (stereo not drawn),Reduction,Rattus norvegicus [2],20%
same,NS,Rattus norvegicus [3],no significant change
same,IC50,[1],20 nM
same,Reduction,Rattus norvegicus [4],39%
same,NS,Rattus norvegicus [5],no significant change
same,Reduction,Rattus norvegicus [6],20%
same,NS,Rattus norvegicus [7],no significant change
Cc1cccc(C(=O)Nc2ccc3c(c2)CC(NS(=O)(=O)c2ccccc2)C3)c1-c1ccc(F)cc1 (stereo not drawn),IC50,[1],240 nM
O=C(NC1Cc2ccc(NC(=O)c3ccccc3-c3ccc(C(F)(F)F)cc3)cc2C1)c1ccccc1 (stereo not drawn),IC50,[1],> 1000 nM
COC(=O)NC1CCc2ccc(NC(=O)c3cc(C)cc(C)c3-c3ccc(C(F)(F)F)cc3)cc2CC1 (stereo not drawn),Reduction,Rattus norvegicus [9],36%
same,Reduction,Rattus norvegicus [2],17%
same,Reduction,Rattus norvegicus [8],44%
same,IC50,[1],20 nM
same,Reduction,Rattus norvegicus [4],73%
same,Reduction,Rattus norvegicus [6],21%
same,Reduction,Rattus norvegicus [10],22%
COC(=O)NCC1Cc2ccc(NC(=O)c3cccc(C)c3-c3ccc(Cl)cc3)cc2C1 (stereo not drawn),IC50,[1],100 nM
CS(=O)(=O)NC1Cc2ccc(NC(=O)c3ccccc3-c3ccc(C(F)(F)F)cc3)cc2C1 (stereo not drawn),IC50,[1],120 nM
COC(=O)N[C@H]1Cc2ccc(NC(=O)c3ccccc3-c3ccc(C(F)(F)F)cc3)cc2C1,Reduction,Rattus norvegicus [2],20%
same,Reduction,Rattus norvegicus [8],74%
same,NS,Rattus norvegicus [3],no significant change
same,IC50,[1],68 nM
same,Reduction,Rattus norvegicus [4],69%
same,NS,Rattus norvegicus [5],no significant change
same,Reduction,Rattus norvegicus [6],39%
Cc1cccc(C(=O)Nc2ccc3c(c2)CC(NS(=O)(=O)c2cccs2)C3)c1-c1ccc(F)cc1 (stereo not drawn),IC50,[1],50 nM
Cc1cc(C)c(-c2ccc(C(F)(F)F)cc2)c(C(=O)Nc2ccc3c(c2)C[C@@H](NS(=O)(=O)c2cccs2)C3)c1,Reduction,Rattus norvegicus [2],33%
same,Reduction,Rattus norvegicus [8],68%
same,NS,Rattus norvegicus [3],no significant change
same,IC50,[1],180 nM
same,Reduction,Rattus norvegicus [4],79%
same,NS,Rattus norvegicus [5],no significant change
same,Reduction,Rattus norvegicus [6],46%
Cc1cccc(C(=O)Nc2ccc3c(c2)CC(CNS(C)(=O)=O)C3)c1-c1ccc(C(F)(F)F)cc1 (stereo not drawn),IC50,[1],150 nM
COC(=O)NC1CCc2ccc(NC(=O)c3cccc(C)c3-c3ccc(Cl)cc3)cc2CC1 (stereo not drawn),IC50,[1],80 nM
COC(=O)NC1Cc2ccc(NC(=O)c3cc(C)cc(C)c3-c3ccc(Cl)cc3)cc2C1 (stereo not drawn),IC50,[1],120 nM
O=C(Nc1ccc2c(c1)CC(NS(=O)(=O)c1ccccc1)C2)c1ccccc1-c1ccc(C(F)(F)F)cc1 (stereo not drawn),Reduction,Rattus norvegicus [2],21%
same,Reduction,Rattus norvegicus [8],30%
same,NS,Rattus norvegicus [11],no significant change
same,NS,Rattus norvegicus [3],no significant change
same,IC50,[1],105 nM
same,Reduction,Rattus norvegicus [4],57%
same,NS,Rattus norvegicus [5],no significant change
COC(=O)N[C@@H]1Cc2ccc(NC(=O)c3ccccc3-c3ccc(C(F)(F)F)cc3)cc2C1,IC50,[1],110 nM
CC(=O)NC1Cc2ccc(NC(=O)c3ccccc3-c3ccc(C(F)(F)F)cc3)cc2C1 (stereo not drawn),IC50,[1],80 nM
O=C(Nc1ccc2c(c1)CC(NCc1ccccc1)C2)c1ccccc1-c1ccc(C(F)(F)F)cc1 (stereo not drawn),IC50,[1],4800 nM
Cc1cccc(C(=O)Nc2ccc3c(c2)CCC(NS(C)(=O)=O)CC3)c1-c1ccc(Cl)cc1 (stereo not drawn),IC50,[1],90 nM
Cc1cccc(C(=O)Nc2ccc3c(c2)C[C@H](NS(C)(=O)=O)C3)c1-c1ccc(C(F)(F)F)cc1,Reduction,Rattus norvegicus [2],27%
same,Reduction,Rattus norvegicus [8],68%
same,NS,Rattus norvegicus [3],no significant change
same,IC50,[1],34 nM
same,Reduction,Rattus norvegicus [4],74%
same,NS,Rattus norvegicus [5],no significant change
same,Reduction,Rattus norvegicus [6],42%
COc1cccc(C(=O)Nc2ccc3c(c2)CC(NS(C)(=O)=O)C3)c1-c1ccc(Cl)cc1 (stereo not drawn),IC50,[1],70 nM
COC(=O)N[C@H]1Cc2ccc(NC(=O)c3cc(C(F)(F)F)ccc3-c3ccc(C(F)(F)F)cc3)cc2C1,IC50,[1],410 nM
Cc1ccc(-c2c(C)cccc2C(=O)Nc2ccc3c(c2)CC(NS(=O)(=O)c2ccccc2)C3)cc1 (stereo not drawn),IC50,[1],93 nM
Cc1cccc(C(=O)Nc2ccc3c(c2)CC(NS(=O)(=O)c2ccccc2)C3)c1-c1ccc(C#N)cc1 (stereo not drawn),IC50,[1],120 nM
Cc1cccc(C(=O)Nc2ccc3c(c2)CC(CNS(C)(=O)=O)C3)c1-c1ccc(Cl)cc1 (stereo not drawn),IC50,[1],500 nM
Cc1cccc(C(=O)Nc2ccc3c(c2)CCC(NS(C)(=O)=O)CC3)c1-c1ccc(C(F)(F)F)cc1 (stereo not drawn),Reduction,Rattus norvegicus [2],29%
same,Reduction,Rattus norvegicus [8],53%
same,NS,Rattus norvegicus [3],no significant change
same,IC50,[1],80 nM
same,Reduction,Rattus norvegicus [4],81%
same,Reduction,Rattus norvegicus [6],41%
same,Reduction,Rattus norvegicus [10],17%
Cc1cccc(C(=O)Nc2ccc3c(c2)CCC(NS(=O)(=O)c2cccs2)CC3)c1-c1ccc(C(F)(F)F)cc1 (stereo not drawn),IC50,[1],140 nM
Cc1cccc(C(=O)Nc2ccc3c(c2)CC(NS(=O)(=O)c2cccs2)C3)c1-c1ccc(Cl)cc1 (stereo not drawn),IC50,[1],120 nM
Cc1cccc(C(=O)Nc2ccc3c(c2)CC(NS(C)(=O)=O)C3)c1-c1ccc(Cl)cc1 (stereo not drawn),IC50,[1],100 nM
Cc1cccc(C(=O)Nc2ccc3c(c2)CC(NS(=O)(=O)c2ccccc2)C3)c1-c1ccc(Cl)cc1 (stereo not drawn),IC50,[1],100 nM
Cc1cccc(C(=O)Nc2ccc3c(c2)CC(CNS(=O)(=O)c2cccs2)C3)c1-c1ccc(C(F)(F)F)cc1 (stereo not drawn),IC50,[1],14 nM
COC(=O)NCC1Cc2ccc(NC(=O)c3cc(C)cc(C)c3-c3ccc(C(F)(F)F)cc3)cc2C1 (stereo not drawn),IC50,[1],40 nM
Cc1cccc(C(=O)Nc2ccc3c(c2)CC(NS(C)(=O)=O)C3)c1-c1ccc(F)cc1 (stereo not drawn),IC50,[1],170 nM
COC(=O)N[C@H]1Cc2ccc(NC(=O)c3cc(C)cc(C)c3-c3ccc(C(F)(F)F)cc3)cc2C1,IC50,[1],70 nM
COc1cccc(C(=O)Nc2ccc3c(c2)CC(NS(=O)(=O)c2ccccc2)C3)c1-c1ccc(Cl)cc1 (stereo not drawn),IC50,[1],110 nM
